Values joined by “and” are separate entries in the source; they are usually repeats but may differ in a detail not shown here. Equal entries are not always repeated.
Test system: U2OS
Assay: Multiplex assay against U2OS
Format: toxicity, cell-based
Settings: human
Summary of the method: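 Live cells were stained at seeding with Hoechst33342, BioTracker Green Microtubule Cytoskeleton Dye, MitoTracker Red and Annexin V Alexa Fluor 680. Following compound addition, they were imaged on a CQ1 microscope at 37°C and 5% CO2 and gated by CellPathfinder machine learning into Hoechst high-intensity objects or normal cells, with normal cells split into healthy, pyknosed or fragmented nuclei and pyknosed cells into mitotic or apoptotic. Tubulin, mitochondrial-mass and membrane-permeability phenotypes are per cents of healthy-nucleus cells.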

[1] = 12 h, 1 µM, compound concentration 1 uM, replicate 1
[2] = 12 h, 1 µM, compound concentration 1 uM, replicate 2
[3] = 12 h, 10 µM, compound concentration 10 uM, replicate 1
[4] = 12 h, 10 µM, compound concentration 10 uM, replicate 2
[5] = 24 h, 1 µM, compound concentration 1 uM, replicate 1
[6] = 24 h, 1 µM, compound concentration 1 uM, replicate 2
[7] = 24 h, 10 µM, compound concentration 10 uM, replicate 1
[8] = 24 h, 10 µM, compound concentration 10 uM, replicate 2
[9] = 48 h, 10 µM, compound concentration 10 uM, replicate 1
[10] = 48 h, 10 µM, compound concentration 10 uM, replicate 2

For `Cl.O=C(c1ccc(Nc2nccc(-c3cc4ccccc4s3)n2)cc1)N1CCC(N2CCCC2)CC1`, the “Population Apoptotic (%)” value [1] was 31%, the “Population Fragmented Nuclei (%)” value [1] was 8% and the “Population Healthy Nuclei (%)” value [1] was 80%. For the same compound, the “Population Hoechst High Intensity Objects (%)” value [1] was 1%, the “Population Membrane Permeable-Phenotype (%)” value [1] was 18% and the “Population Mitochondria Different-Phenotype (%)” value [1] was 11%. The “Population Mitotic Cells (%)” value [1] was 68%, the “Population Normal (%)” value [1] was 98% and the “Population Pyknosed Nuclei (%)” value [1] was 11%. The “Population Tubulin-Different-Phenotype (%)” value [1] was 18%, the “Total Cell Count” value [1] was 145 and the “Population Apoptotic (%)” value [2] was 0%. The “Population Fragmented Nuclei (%)” value [2] was 20%, the “Population Healthy Nuclei (%)” value [2] was 75% and the “Population Hoechst High Intensity Objects (%)” value [2] was 25%. The “Population Membrane Permeable-Phenotype (%)” value [2] was 13%, the “Population Mitochondria Different-Phenotype (%)” value [2] was 19% and the “Population Mitotic Cells (%)” value [2] was 100%. The “Population Normal (%)” value [2] was 74%, the “Population Pyknosed Nuclei (%)” value [2] was 4% and the “Population Tubulin-Different-Phenotype (%)” value [2] was 19%. For the same compound, the “Total Cell Count” value [2] was 110, the “Population Apoptotic (%)” value [3] was 68% and 85% and the “Population Fragmented Nuclei (%)” value [3] was 15% and 25%. The “Population Healthy Nuclei (%)” value [3] was 6%, the “Population Hoechst High Intensity Objects (%)” value [3] was 5% and 7% and the “Population Membrane Permeable-Phenotype (%)” value [3] was 46% and 76%. The “Population Mitochondria Different-Phenotype (%)” value [3] was 92%, the “Population Mitotic Cells (%)” value [3] was 31% and 14% and the “Population Normal (%)” value [3] was 94% and 92%. The “Population Pyknosed Nuclei (%)” value [3] was 77% and 66%, the “Total Cell Count” value [3] was 174 and 176 and the “Population Apoptotic (%)” value [4] was 93% and 70%. The “Population Fragmented Nuclei (%)” value [4] was 35% and 26%, the “Population Healthy Nuclei (%)” value [4] was 7% and 13% and the “Population Membrane Permeable-Phenotype (%)” value [4] was 50% and 54%. The “Population Mitochondria Different-Phenotype (%)” value [4] was 100% and 81%, the “Population Normal (%)” value [4] was 78% and 93% and the “Population Pyknosed Nuclei (%)” value [4] was 57% and 60%. The “Population Tubulin-Different-Phenotype (%)” value [4] was 100% and 90%, the “Total Cell Count” value [4] was 73 and the “Population Apoptotic (%)” value [5] was 38%. For the same compound, the “Population Fragmented Nuclei (%)” value [5] was 10%, the “Population Healthy Nuclei (%)” value [5] was 81% and the “Population Hoechst High Intensity Objects (%)” value [5] was 3%. The “Population Membrane Permeable-Phenotype (%)” value [5] was 19%, the “Population Mitochondria Different-Phenotype (%)” value [5] was 16% and the “Population Mitotic Cells (%)” value [5] was 61%. The “Population Normal (%)” value [5] was 96%, the “Population Pyknosed Nuclei (%)” value [5] was 8% and the “Population Tubulin-Different-Phenotype (%)” value [5] was 14%. The “Total Cell Count” value [5] was 148, the “Population Apoptotic (%)” value [6] was 44% and the “Population Fragmented Nuclei (%)” value [6] was 25%. For the same compound, the “Population Healthy Nuclei (%)” value [6] was 68%, the “Population Hoechst High Intensity Objects (%)” value [6] was 14% and the “Population Membrane Permeable-Phenotype (%)” value [6] was 12%. The “Population Mitochondria Different-Phenotype (%)” value [6] was 11%, the “Population Mitotic Cells (%)” value [6] was 55% and the “Population Normal (%)” value [6] was 85%. For the same compound, the “Population Pyknosed Nuclei (%)” value [6] was 5%, the “Population Tubulin-Different-Phenotype (%)” value [6] was 13% and the “Total Cell Count” value [6] was 97. The “Population Apoptotic (%)” value [7] was 94% and 98%, the “Population Fragmented Nuclei (%)” value [7] was 31% and 18% and the “Population Healthy Nuclei (%)” value [7] was 4% and 9%. For the same compound, the “Population Hoechst High Intensity Objects (%)” value [7] was 12% and 23%, the “Population Membrane Permeable-Phenotype (%)” value [7] was 100% and the “Population Mitochondria Different-Phenotype (%)” value [7] was 100% and 80%. For the same compound, the “Population Mitotic Cells (%)” value [7] was 5% and 1%, the “Population Normal (%)” value [7] was 87% and 76% and the “Population Pyknosed Nuclei (%)” value [7] was 63% and 71%. The “Population Tubulin-Different-Phenotype (%)” value [7] was 100%, the “Total Cell Count” value [7] was 171 and 213 and the “Population Apoptotic (%)” value [8] was 100%. The “Population Fragmented Nuclei (%)” value [8] was 36% and 26%, the “Population Healthy Nuclei (%)” value [8] was 16% and the “Population Hoechst High Intensity Objects (%)” value [8] was 14% and 31%. The “Population Mitotic Cells (%)” value [8] was 0%, the “Population Normal (%)” value [8] was 85% and 68% and the “Population Pyknosed Nuclei (%)” value [8] was 59% and 58%. For the same compound, the “Population Tubulin-Different-Phenotype (%)” value [8] was 87%, the “Total Cell Count” value [8] was 192 and 76 and the “Population Apoptotic (%)” value [9] was 98%. For the same compound, the “Population Fragmented Nuclei (%)” value [9] was 32%, the “Population Healthy Nuclei (%)” value [9] was 6% and the “Population Hoechst High Intensity Objects (%)” value [9] was 26%. For the same compound, the “Population Membrane Permeable-Phenotype (%)” value [9] was 75%, the “Population Mitochondria Different-Phenotype (%)” value [9] was 100% and the “Population Mitotic Cells (%)” value [9] was 1%. For the same compound, the “Population Normal (%)” value [9] was 73%, the “Population Pyknosed Nuclei (%)” value [9] was 61% and the “Population Tubulin-Different-Phenotype (%)” value [9] was 100%. For the same compound, the “Total Cell Count” value [9] was 154, the “Population Apoptotic (%)” value [10] was 100% and the “Population Fragmented Nuclei (%)” value [10] was 28%. For the same compound, the “Population Healthy Nuclei (%)” value [10] was 50%, the “Population Hoechst High Intensity Objects (%)” value [10] was 44% and the “Population Membrane Permeable-Phenotype (%)” value [10] was 100%. The “Population Mitotic Cells (%)” value [10] was 0%, the “Population Normal (%)” value [10] was 55% and the “Population Pyknosed Nuclei (%)” value [10] was 21%. The “Total Cell Count” value [10] was 77.
